Article PMC6796888 (ACS Omega, 2019)
≈ marks a conversion by molar mass, not a printed value. Blank lines part the entries; values can stand above or below the compound they belong to.

Columns and labels:
[1] = test system: E. coli ATCC 25922; test: In vitro screening, % growth inhibition at 250 μg/mL; type: cell-based, Escherichia coli; conditions: for inhibition at 250 µg/mL: Escherichia coli, ATCC25922, 24 h, read-out: % inhibition at 250 μg/mL
Outline: (§1)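 Test compounds dissolved in DMSO and diluted in test medium. Mid-log cultures diluted in nutrient broth to McFarland standard and treated with 250 μg/mL in 96-well plates, 37 °C, 160 rpm, 24 h. Growth read as OD at 580 nm; % inhibition calculated from absorbance against untreated growth. Run twice on different occasions.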

[2] = test system: E. faecalis MTCC 439; test: as above; type: cell-based, Enterococcus faecalis; conditions: for inhibition at 250 µg/mL: Enterococcus faecalis, MTCC439, 24 h, read-out: % inhibition at 250 μg/mL
Outline: as §1

[3] = test system: P. auroginosa MTCC 2453; test: as above; type: cell-based, Pseudomonas auroginosa; conditions: for inhibition at 250 µg/mL: Pseudomonas, MTCC2453, 24 h, read-out: % inhibition at 250 μg/mL
Outline: as §1

[4] = test system: S. pneumoniae MTCC 655; test: as above; type: cell-based, Streptococcus pneumoniae; conditions: for inhibition at 250 µg/mL: Streptococcus pneumoniae, MTCC655, 24 h, read-out: % inhibition at 250 μg/mL
Outline: as §1

[5] = test system: E. coli; test: Time–kill curve assay; type: cell-based, Escherichia coli
Outline: (§2)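 Nutrient broth inoculated with about 2 × 10^6 cells of fresh culture, two-fold diluted and exposed to test compound at MIC or 2MIC; untreated control included. Incubation at 37 °C, 160 rpm. At 0, 2, 4, 8 and 24 h, 100 μL was diluted in sterile saline, 50 μL plated on nutrient agar and colonies counted after 24 h at 37 °C. Duplicate; mean log10 CFU/mL plotted against time.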

[6] = test system: E. coli; test: Synergistic assay with ciprofloxacin; type: cell-based, Escherichia coli
[7] = test system: S. pneumoniae MTCC 655; test: Disk diffusion assay; type: cell-based, Streptococcus pneumoniae
[8] = test system: S. pneumoniae biofilm; test: Biofilm assessment by XTT assay; type: cell-based, Streptococcus pneumoniae
[9] = test system: S. typhimurium; test: Synergistic assay with ciprofloxacin; type: cell-based, Salmonella typhimurium
[10] = test system: P. aeruginosa; test: Synergistic assay with ciprofloxacin; type: cell-based
[11] = test system: S. typhimurium MTCC 3224; test: MIC by broth microdilution; type: cell-based; conditions: Salmonella enterica, MTCC3224|TYPHIMURIUM
[12] = test system: S. pneumoniae; test: Synergistic assay with ciprofloxacin; type: cell-based, Streptococcus pneumoniae
[13] = Hemolytic assay; type: cell-based; conditions: human, human red blood cells (erythrocytes/PBS suspension)
Outline: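 Human blood from a healthy donor was collected in EDTA and spun at 2000 rpm for 10 min at room temperature. Erythrocytes were PBS-washed, made into a 10% (v/v) suspension and diluted 1:10. Test compound (400–3.125 μg/mL in PBS) mixed with an equal volume of this suspension, 1 h at 37 °C, then spun.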

[14] = test system: E. coli biofilm; test: Biofilm assessment by XTT assay; type: cell-based, Escherichia coli; conditions: for reduction in absorbance (biofilm, XTT): 24 h
Outline: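 Biofilms grown from 100 μL standardized cell suspension in nutrient broth with 0.5% extra glucose, 37 °C, 24 h, static. […] Washed again, XTT salt added for 90 min at 37 °C in the dark, A490 read. % inhibition taken from dose–response curves.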

[15] = test system: S. typhimurium MTCC 3224; test: In vitro screening, % growth inhibition at 250 μg/mL; type: cell-based, Salmonella typhimurium; conditions: 24 h
Outline: as §1

[16] = test system: S. pneumoniae; test: Time–kill curve assay; type: cell-based, Streptococcus pneumoniae; conditions: up to 24 h
Outline: as §2

[17] = test system: S. pneumoniae MTCC 655; test: MIC by broth microdilution; type: cell-based; conditions: Streptococcus pneumoniae, MTCC655
[18] = test system: E. coli cells; test: Confocal laser microscopy with DAPI staining; type: cell-based, Escherichia coli; conditions: MIC of 4l for 3 h
[19] = test system: P. auroginosa MTCC 2453; test: MIC by broth microdilution; type: cell-based, Pseudomonas auroginosa; conditions: Pseudomonas, MTCC2453
[20] = test system: E. coli ATCC 25922; test: MIC by broth microdilution; type: cell-based; conditions: Escherichia coli, ATCC25922
[21] = test system: S. pneumoniae MTCC 655; test: Spot assay; type: cell-based, Streptococcus pneumoniae; conditions: 2MIC, 6 h exposure
Outline: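 Mid-log S. pneumoniae MTCC 655 harvested and diluted in sterile PBS to McFarland standard. 2 mL suspension exposed to test compound at 2MIC, MIC or 0.5MIC, 37 °C, 160 rpm, 6 h. 2 μL spots put on nutrient agar, 37 °C for 24 h, growth scored +/−. Ciprofloxacin-treated positive and untreated negative controls. Triplicate, three occasions.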

[22] = test system: E. coli ATCC 25922; test: Disk diffusion assay; type: cell-based, Escherichia coli
[23] = test system: S. pneumoniae; test: Growth kinetic studies; type: cell-based, Streptococcus pneumoniae; conditions: 2MIC and MIC
[24] = test system: E. faecalis; test: Synergistic assay with ciprofloxacin; type: cell-based, Enterococcus faecalis
[25] = test system: E. faecalis MTCC 439; test: MIC by broth microdilution; type: cell-based; conditions: Enterococcus faecalis, MTCC439
[26] = test system: E. coli biofilm; test: Biofilm formation assessment by SEM; type: cell-based, Escherichia coli; conditions: 24 h
Outline: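 Sterile glass pieces (10 mm2) placed in nutrient broth with 0.5% extra glucose and inoculated with fresh E. coli primary culture. […] Glass washed with PBS and fixed overnight in 2.5% glutaraldehyde/2% paraformaldehyde in 0.1 M phosphate buffer pH 7.4. Washed, dried, imaged by SEM; untreated control included.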

[27] = test system: E. coli; test: Growth kinetic studies; type: cell-based, Escherichia coli; conditions: 2MIC and MIC
[28] = S. typhimurium, 4l combined with CIP
[29] = P. aeruginosa, 4l combined with CIP
[30] = S. pneumoniae, 4l combined with CIP
[31] = E. faecalis, 4l combined with CIP

Compound: CNC1=C([N+](=O)[O-])C2(C(=O)Nc3ccc([N+](=O)[O-])cc32)C2=C(CC(C)(C)CC2=O)O1 (stereo not shown) [Compound 4d]
inhibition at 250 µg/mL [1]: 36.1%
inhibition at 250 µg/mL [2]: 30.4%
inhibition at 250 µg/mL [3]: 52.5%
inhibition at 250 µg/mL [4]: 23.2%

Compound: CNC1=C([N+](=O)[O-])C2(C(=O)Nc3ccccc32)c2c(c3ccccc3oc2=O)O1 (stereo not shown) [Compound 4i]
inhibition at 250 µg/mL [1]: 15.4%
inhibition at 250 µg/mL [2]: 7.5%
inhibition at 250 µg/mL [3]: 6.58%
inhibition at 250 µg/mL [4]: 1.96%

Compound: CNC1=C([N+](=O)[O-])C2(C(=O)Nc3ccc(Cl)cc32)c2c(c3ccccc3oc2=O)O1 (stereo not shown) [Compound 4j]
inhibition at 250 µg/mL [1]: 45.8%
inhibition at 250 µg/mL [2]: 27.2%
inhibition at 250 µg/mL [3]: 23.1%
inhibition at 250 µg/mL [4]: 27.8%

Compound: CNC1=C([N+](=O)[O-])C2(C(=O)Nc3ccc(Br)cc32)c2c(c3ccccc3oc2=O)O1 (stereo not shown) [Compound 4k]
inhibition at 250 µg/mL [1]: 32%
inhibition at 250 µg/mL [2]: 18.1%
inhibition at 250 µg/mL [3]: 4.61%
inhibition at 250 µg/mL [4]: 19.7%

MIC in combination ([6]; E. coli, 4l combined with CIP): 3.90 µg/mL
MIC ([6]; Escherichia coli, read-out: MIC alone): 125 µg/mL
MIC in combination [9, 28]: 3.90 µg/mL
MIC ([9]; Salmonella enterica, TYPHIMURIUM, read-out: MIC alone): 250 µg/mL
MIC in combination [10, 29]: 15.63 µg/mL
MIC ([10]; Pseudomonas aeruginosa, read-out: MIC alone): 250 µg/mL
MIC [11]: 250 µg/mL (≈ 620 µM)
MIC in combination [12, 30]: 3.90 µg/mL
MIC ([12]; Streptococcus pneumoniae, read-out: MIC alone): 125 µg/mL
MIC [17]: 125 µg/mL (≈ 310 µM)
MIC [19]: 125 µg/mL (≈ 310 µM)
MIC [20]: 125 µg/mL (≈ 310 µM)
MIC in combination [24, 31]: 3.90 µg/mL
MIC ([24]; Enterococcus faecalis, read-out: MIC alone): 250 µg/mL
MIC [25]: 250 µg/mL (≈ 620 µM)
Compound: CNC1=C([N+](=O)[O-])C2(C(=O)Nc3ccccc32)C2=C(O1)C(=O)c1ccccc1C2=O (stereo not shown) [Compound 4l]
killing activity (time–kill) ([5]; 2MIC, after 24 h): complete eradication
killing activity (time–kill) ([5]; MIC, up to 24 h): significant decrease in log10 CFU/mL
FICI ([6]; E. coli, 4l combined with CIP): 0.53
additional opaque zone of inhibition ([7]; 2MIC, MIC and 0.5MIC disks): 3 ± 1 mm
clear zone of inhibition ([7]; disk with 0.5MIC (62.5 μg/mL)): 14 mm
clear zone of inhibition ([7]; disk with 2MIC (250 μg/mL)): 17 mm
clear zone of inhibition ([7]; disk with MIC (125 μg/mL)): 15 mm
effect on biofilm formation (XTT) ([8]; even at MIC, 24 h): almost completely disrupted biofilm formation
effect on biofilm formation (XTT) ([8]; sub-MIC: MIC/2, MIC/4, MIC/8): significant reduction in biofilm formation
FICI [9, 28]: 1.01
mode of interaction [9, 28]: indifferent (An FIC index result of >0.5 but <4 was considered indifferent)
FICI [10, 29]: 1.06
mode of interaction [10, 29]: indifferent (An FIC index result of >0.5 but <4 was considered indifferent)
FICI [12, 30]: 0.29
mode of interaction [12, 30]: synergistic (Synergy and antagonism were defined by FIC indices of <0.5 and >4, respectively)
hemolysis at 1 h, 100 μg/mL [13]: 13%
hemolysis at 1 h, 200 μg/mL [13]: 20%
hemolysis at 1 h, 400 μg/mL [13]: 32%
reduction in absorbance (biofilm, XTT) ([14]; 2MIC (by order)): 80%
reduction in absorbance (biofilm, XTT) ([14]; 4MIC (first of 4MIC, 2MIC, MIC by order)): 97%
reduction in absorbance (biofilm, XTT) ([14]; MIC (by order)): 77%
effect on biofilm formation (XTT) ([14]; sub-MIC: MIC/2, MIC/4, MIC/8): significant reduction in biofilm formation
% inhibition at 250 μg/mL [15]: complete inhibition
killing activity (time–kill) ([16]; 2MIC): almost completely killed bacterial cells
killing activity (time–kill) ([16]; MIC): significant decrease in log10 CFU/mL
effect on E. coli cells under confocal microscopy (DAPI) [18]: reduction in the number of living cells
% inhibition at 250 μg/mL ([1]; E. coli ATCC 25922, 250 μg/mL, 24 h): complete inhibition
inhibition at 250 µg/mL [1]: 100%
growth in spot assay (in words) [21]: no S. pneumoniae growth
additional opaque zone of inhibition ([22]; 2MIC, MIC and 0.5MIC disks): 3 ± 1 mm
clear zone of inhibition ([22]; disk with 0.5MIC (62.5 μg/mL)): 14 mm
clear zone of inhibition ([22]; disk with 2MIC (250 μg/mL)): 18 mm
clear zone of inhibition ([22]; disk with MIC (125 μg/mL)): 17 mm
% inhibition at 250 μg/mL ([2]; E. faecalis MTCC 439, 250 μg/mL, 24 h): complete inhibition
inhibition at 250 µg/mL [2]: 100%
continuous lag phase (no substantial growth) [23]: 24 h
FICI [24, 31]: 0.27
mode of interaction [24, 31]: synergistic (Synergy and antagonism were defined by FIC indices of <0.5 and >4, respectively)
% inhibition at 250 μg/mL ([3]; P. auroginosa MTCC 2453, 250 μg/mL, 24 h): complete inhibition
inhibition at 250 µg/mL [3]: 100%
% inhibition at 250 μg/mL ([4]; S. pneumoniae MTCC 655, 250 μg/mL, 24 h): complete inhibition
inhibition at 250 µg/mL [4]: 100%
biofilm appearance under SEM ([26]; 2MIC): very few scattered bacterial cells
biofilm appearance under SEM ([26]; MIC): significant damage in biofilm formation
continuous lag phase (no substantial growth) [27]: 24 h
